Reference: ChEMBL document CHEMBL1131162, “Bisquinolines. 2. Antimalarial N,N-bis(7-chloroquinolin-4-yl)heteroalkanediamines” (J Med Chem, 1998)

Tests used:
[1] = test system: Mus musculus; assay: Number of Plasmodium berghei infected mice cured after administration of 160 mg/kg dose; format: functional
[2] = test system: Plasmodium falciparum; assay: Antimalarial activity against Plasmodium falciparum D6 in vitro.; format: functional, organism-based
[3] = test system: Mus musculus; assay: Number of Plasmodium berghei infected mice died on day 9 at 40 mg/kg; format: functional
[4] = test system: Mus musculus; assay: Number of Plasmodium berghei infected mice died on day 13 at 40 mg/kg; format: functional
Method in brief: (§1)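 Male mice infected with drug-sensitive P. berghei KBG 173; single subcutaneous dose given 3 days postinfection, five mice per dose; survival followed, with cure (C) meaning survival to 60 days postinfection and deaths 0–2 days after treatment scored as toxicity (T).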

[5] = test system: Plasmodium falciparum; assay: In vitro antimalarial activity against chloroquine-resistant Plasmodium falciparum W2; format: functional, organism-based
[6] = test system: Mus musculus; assay: Number of Plasmodium berghei infected mice cured after administration of 640 mg/kg; format: functional
[7] = test system: Mus musculus; assay: (§2) Number of Plasmodium berghei infected mice died on day 7 at 40 mg/kg; format: functional; method in brief: as §1
[8] = test system: Plasmodium falciparum; assay: In vitro inhibition of hematin polymerization in Plasmodium falciparum; format: functional
[9] = test system: Mus musculus; assay: (§3) Number of Plasmodium berghei infected mice died on day 8 at 160 mg/kg; format: functional; method in brief: as §1
[10] = test system: Mus musculus; assay: Number of Plasmodium berghei infected mice died on day 18 at 160 mg/kg; format: functional; method in brief: as §1
[11] = test system: Mus musculus; assay: as §2; format: functional; remark: listed apart in the source
[12] = test system: Mus musculus; assay: Number of Plasmodium berghei infected mice died on day 9 at 160 mg/kg; format: functional; method in brief: as §1
[13] = test system: Mus musculus; assay: Number of Plasmodium berghei infected mice died on day 24 at 640 mg/kg; format: functional; method in brief: as §1
[14] = test system: Mus musculus; assay: Number of Plasmodium berghei infected mice died on day 8 at 40 mg/kg; format: functional; method in brief: as §1
[15] = test system: Mus musculus; assay: Number of Plasmodium berghei infected mice died on day 10 at 40 mg/kg; format: functional; method in brief: as §1
[16] = test system: Mus musculus; assay: as §3; format: functional; remark: listed apart in the source
[17] = test system: Mus musculus; assay: Number of Plasmodium berghei infected mice died on day 14 at 640 mg/kg; format: functional; method in brief: as §1
[18] = test system: Mus musculus; assay: Number of Plasmodium berghei infected mice died on day 29 at 640 mg/kg; format: functional; method in brief: as §1
[19] = test system: Mus musculus; assay: Number of Plasmodium berghei infected mice died on day 10 at 160 mg/kg; format: functional; method in brief: as §1
[20] = test system: Mus musculus; assay: Number of Plasmodium berghei infected mice died on day 13 at 640 mg/kg; format: functional; method in brief: as §1
[21] = test system: Plasmodium falciparum; assay: Inhibition of hematin polymerization in Plasmodium falciparum; format: functional
[22] = test system: Mus musculus; assay: (§4) Number of Plasmodium berghei infected mice died on day 12 at 640 mg/kg; format: functional
[23] = test system: Mus musculus; assay: Number of Plasmodium berghei infected mice died on day 16 at 640 mg/kg; format: functional; method in brief: as §1
[24] = test system: Mus musculus; assay: Number of Plasmodium berghei infected mice died on day 13 at 160 mg/kg; format: functional; method in brief: as §1
[25] = test system: Mus musculus; assay: Number of Plasmodium berghei infected mice died on day 33 at 640 mg/kg; format: functional; method in brief: as §1
[26] = test system: Mus musculus; assay: Number of Plasmodium berghei infected mice died on day 11 at 40 mg/kg; format: functional; method in brief: as §1
[27] = test system: Mus musculus; assay: Number of Plasmodium berghei infected mice died on day 16 at 160 mg/kg; format: functional; method in brief: as §1
[28] = test system: Mus musculus; assay: Number of Plasmodium berghei infected mice cured after administration of the dose 640 mg/kg; format: functional; method in brief: as §1
[29] = test system: Mus musculus; assay: (§5) Number of Plasmodium berghei infected mice died on day 6 at 40 mg/kg; format: functional; method in brief: as §1
[30] = test system: Mus musculus; assay: Number of Plasmodium berghei infected mice died on day 7 at 640 mg/kg; format: functional; method in brief: as §1
[31] = test system: Mus musculus; assay: Number of Plasmodium berghei infected mice died on day 7 at 160 mg/kg; format: functional; method in brief: as §1
[32] = test system: Mus musculus; assay: (§6) Number of Plasmodium berghei infected mice died on day 6 at 160 mg/kg; format: functional; method in brief: as §1
[33] = test system: Mus musculus; assay: Number of Plasmodium berghei infected mice died on day 14 at 160 mg/kg; format: functional; method in brief: as §1
[34] = test system: Mus musculus; assay: Number of Plasmodium berghei infected mice cured after administration of a compound dose 640 mg/kg; format: functional
[35] = test system: Mus musculus; assay: Number of Plasmodium berghei infected mice died on day 19 at 640 mg/kg; format: functional; method in brief: as §1
[36] = test system: Mus musculus; assay: Number of Plasmodium berghei infected mice died on day 12 at 160 mg/kg; format: functional; method in brief: as §1
[37] = test system: Mus musculus; assay: Number of Plasmodium berghei infected mice died on day 6 at 640 mg/kg; format: functional
[38] = test system: Mus musculus; assay: as §5; format: functional; remark: listed apart in the source
[39] = test system: Mus musculus; assay: as §6; format: functional; remark: listed apart in the source
[40] = test system: Mus musculus; assay: Number of Plasmodium berghei infected mice died on day 20 at 640 mg/kg; format: functional; method in brief: as §1
[41] = test system: Mus musculus; assay: Number of Plasmodium berghei infected mice died at 640 mg/kg; Curative; format: functional; method in brief: as §1
[42] = test system: Mus musculus; assay: Number of Plasmodium berghei infected mice died on day 22 at 640 mg/kg; format: functional; method in brief: as §1
[43] = test system: Mus musculus; assay: Number of Plasmodium berghei infected mice died at 160 mg/kg; Curative; format: functional; method in brief: as §1
[44] = test system: Mus musculus; assay: Number of Plasmodium berghei infected mice died on day 12 at 40 mg/kg; format: functional; method in brief: as §1
[45] = test system: Mus musculus; assay: Number of Plasmodium berghei infected mice died on day 17 at 160 mg/kg; format: functional; method in brief: as §1
[46] = test system: Mus musculus; assay: Number of Plasmodium berghei infected mice died on day 18 at 640 mg/kg; format: functional; method in brief: as §1
[47] = test system: Mus musculus; assay: Number of Plasmodium berghei infected mice died on day 26 at 160 mg/kg; format: functional; method in brief: as §1
[48] = test system: Mus musculus; assay: as §4; format: functional; method in brief: as §1; remark: listed apart in the source
[49] = test system: Mus musculus; assay: Number of Plasmodium berghei infected mice died on day 11 at 160 mg/kg; format: functional
[50] = test system: Mus musculus; assay: Number of Plasmodium berghei infected mice died on day 14 at 40 mg/kg; format: functional; method in brief: as §1
[51] = test system: Mus musculus; assay: Number of Plasmodium berghei infected mice died on day 16 at 40 mg/kg; format: functional; method in brief: as §1
[52] = test system: Mus musculus; assay: Number of Plasmodium berghei infected mice died on day 23 at 160 mg/kg; format: functional; method in brief: as §1
[53] = test system: Mus musculus; assay: Number of Plasmodium berghei infected mice died on day 15 at 40 mg/kg; format: functional; method in brief: as §1
[54] = test system: Mus musculus; assay: Number of Plasmodium berghei infected mice died at 40 mg/kg; Curative; format: functional; method in brief: as §1
[55] = test system: Mus musculus; assay: Number of Plasmodium berghei infected mice died at 640 mg/kg; Toxic; format: functional; method in brief: as §1
[56] = test system: Mus musculus; assay: Number of Plasmodium berghei infected mice died on day 25 at 640 mg/kg; format: functional; method in brief: as §1
[57] = test system: Mus musculus; assay: Number of Plasmodium berghei infected mice died on day 20 at 160 mg/kg; format: functional; method in brief: as §1

Row | SMILES | IC50 [2] [µM] | Number [3] | IC50 [5] [µM] | Number [7] | IC50 [8] [µM] | Number [10] | Number [11] | Number [14] | Number [17] | Number [19] | Number [20] | IC50 [21] [µM] | Number [24] | other results
1 | Clc1ccc2c(NCCOCCOCCNc3ccnc4cc(Cl)ccc34)ccnc2c1 | 0.0025 | 2 | 0.0099 | 2 | 15 |  |  |  |  |  |  |  |  | Number [1]: 1; Number [4]: 1; Number [6]: 1; Number [9]: 3
2 | Clc1ccc2c(NCCOCCNc3ccnc4cc(Cl)ccc34)ccnc2c1 | 0.016 |  | 0.089 |  |  | 1 | 1 | 3 | 1 | 1 | 2 | 20 |  | Number [12]: 2; Number [13]: 1; Number [15]: 1; Number [16]: 1; Number [18]: 1
3 | CN(CCCNc1ccnc2cc(Cl)ccc12)CCCNc1ccnc2cc(Cl)ccc12 | 0.0059 | 2 | 0.0028 |  |  | 2 |  | 2 | 1 |  | 1 | 8 | 3 | Number [22]: 1; Number [23]: 1; Number [25]: 1; Number [26]: 1
4 | Clc1ccc2c(N3CCN(CN4CCN(c5ccnc6cc(Cl)ccc56)CC4)CC3)ccnc2c1 | > 1 |  | > 1 | 4 | > 2500 |  |  |  |  | 1 |  |  |  | Number [27]: 1; Number [28]: 3; Number [12]: 3; Number [29]: 1
5 | Clc1ccc2c(NCCCCCCNCCCCCCNc3ccnc4cc(Cl)ccc34)ccnc2c1 | 0.011 |  | 0.0054 | 1 | 7 |  |  |  |  |  |  |  |  | Number [30]: 5; Number [31]: 3; Number [32]: 2; Number [29]: 4
6 | Clc1ccc2c(NCCCOCCOCCOCCCNc3ccnc4cc(Cl)ccc34)ccnc2c1 | 0.024 | 3 | 0.048 |  | 20 |  |  | 1 | 1 |  |  |  | 1 | Number [33]: 2; Number [34]: 3; Number [35]: 1; Number [26]: 1; Number [36]: 2
7 | Clc1ccc2c(NCCCNCCNc3ccnc4cc(Cl)ccc34)ccnc2c1 | 0.026 |  | 0.007 |  |  |  | 1 |  |  |  |  | 16 |  | Number [37]: 5; Number [38]: 4; Number [39]: 5
8 | Clc1ccc2c(NCCN3CCN(c4ccnc5cc(Cl)ccc45)CC3)ccnc2c1 | 0.0012 | 1 | 0.009 |  |  |  |  | 1 |  |  |  | 5 | 3 | Number [40]: 1; Number [41]: 1; Number [42]: 1; Number [33]: 1; Number [43]: 1; Number [44]: 1; Number [23]: 1; Number [4]: 2; Number [45]: 1; Number [46]: 1
9 | Clc1ccc2c(NCCCOCCCCOCCCNc3ccnc4cc(Cl)ccc34)ccnc2c1 | 0.022 | 2 | 0.021 |  |  |  | 1 | 1 |  | 2 | 2 | 19 |  | Number [47]: 1; Number [48]: 3; Number [15]: 1; Number [49]: 1; Number [36]: 1
10 | CCN(CC)CCCC(C)Nc1ccnc2cc(Cl)ccc12 (stereo not drawn) [CHLOROQUINE] |  |  |  |  |  | 1 |  |  |  |  |  |  |  | Number [43]: 1; Number [27]: 1; Number [50]: 2; Number [51]: 1; Number [52]: 1; Number [44]: 1; Number [53]: 1; Number [54]: 1; Number [55]: 3; Number [56]: 1; Number [57]: 1
